For experiment [1], the target named is Carbonic anhydrase 2 (Homo sapiens) (UniProt P00918). Briefly: Activation of human cytosolic carbonic anhydrase 2 preincubated for 15 mins by stopped-flow CO2 hydration assay. The method in brief: (§1)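 Initial velocity taken from at least six traces of the first 5–10% of reaction per activator, with uncatalyzed rates measured identically and subtracted. Activator stocks 10 mM in distilled-deionized water, diluted with water down to 0.1 nM. Enzyme and activator preincubated 15 min at room temperature before assay.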

For experiment [2], the target named is Carbonic anhydrase 1 (Homo sapiens) (UniProt P00915). Briefly: Activation of human cytosolic carbonic anhydrase 1 preincubated for 15 mins by stopped-flow CO2 hydration assay. A digest of the protocol: as §1
Sequence of Carbonic anhydrase 1 (Homo sapiens) (P00915 2-261 limits assumed): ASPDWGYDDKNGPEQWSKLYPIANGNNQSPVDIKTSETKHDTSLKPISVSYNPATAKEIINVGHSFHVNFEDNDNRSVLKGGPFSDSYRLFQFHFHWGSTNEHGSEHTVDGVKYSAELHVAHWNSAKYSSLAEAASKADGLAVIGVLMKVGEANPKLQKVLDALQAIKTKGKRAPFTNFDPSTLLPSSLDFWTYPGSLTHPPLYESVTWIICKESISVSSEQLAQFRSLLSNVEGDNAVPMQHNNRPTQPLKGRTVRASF

12 molecules from ChEMBL document CHEMBL1806369, “Carbonic anhydrase I and II activation with mono- and dihalogenated histamine derivatives” (Bioorg Med Chem Lett, 2011) can be followed below.

Regarding `NCCc1nc(Cl)[nH]c1Cl`, the KA was determined as 0.115 µM in experiment [1] and 0.021 µM in experiment [2].
Taken in the same sequence, the figures for `CC(C)(C)OC(=O)NCCc1nc(Cl)[nH]c1Cl` were 50.2 µM and 5.4 µM.
On the same counts, the results for `NCCc1nc[nH]c1Br` are 0.008 µM and 0.012 µM.
On the same counts, the results for `CC(C)(C)OC(=O)NCCc1nc(Br)[nH]c1Br` are 44.5 µM and 7.1 µM.
Consider `NCCc1nc(Br)[nH]c1Br`, for which the KA in experiment [1] worked out at 0.096 µM; in experiment [2] it was 0.015 µM.
As for `CC(C)(C)OC(=O)NCCc1nc[nH]c1Cl`, the figures for the KA in experiment [1] and in experiment [2] were 24.8 µM and 16.5 µM, respectively.
In the case of `CC(C)(C)OC(=O)NCCc1nc[nH]c1Br`, the results for the KA in experiment [1] and in experiment [2] were 28.5 µM and 13.3 µM, respectively.
On the same counts, the results for `CC(C)(C)OC(=O)NCCc1nc(I)[nH]c1I` are 13.6 µM and 29.3 µM.
`CC(C)(C)OC(=O)NCCc1nc[nH]c1I`: the KA was found to be 36.7 µM in experiment [1] and 12.1 µM in experiment [2].
With `NCCc1nc[nH]c1Cl`, the results for the KA in experiment [1] and in experiment [2] were 0.032 µM and 0.018 µM, respectively.
Taken in the same sequence, the figures for `NCCc1nc[nH]c1I` were 0.001 µM and 0.0007 µM.
For `NCCc1nc(I)[nH]c1I`, the KA came to 0.065 µM in experiment [1] and 0.0009 µM in experiment [2].
